The list is not random: actives were taken first. Their share in the collection is about 2.2%.
ARFGAP1 inhibitor: rat ARFGAP1 inhibition | Q62848 | Arfgap1-stimulated ARF1 GTP hydrolysis, GDP FP detection | inhibition, % at 16.5 µM | actives 0.26% (n = 360,000) | AID 651572;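 active = inhibition above a per-plate limit, mean inhibition of low control wells plus 3 SD, cut at about 25% in these data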;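 note: 0% = DMSO wells with enzyme and 100% = wells lacking Arfgap1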
Target sequence (Q62848 1-136 limits assumed): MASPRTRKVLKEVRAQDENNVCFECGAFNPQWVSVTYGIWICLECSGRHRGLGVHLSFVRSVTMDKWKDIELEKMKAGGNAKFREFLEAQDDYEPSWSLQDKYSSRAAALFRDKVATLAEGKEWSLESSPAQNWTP
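Material: rat Arfgap1 GAP domain (His6, aa 1-136), purified enzyme. Also added: human ARF1(Δ1-17)-GTP substrate. Compound dosing: 16.5 µM single point, 1.26% DMSO. Timing: enzyme reaction 120 min at 25 °C after 20 min preincubation. Signal: GDP detection by fluorescence polarization. Read-out basis: percent inhibition of GAP-stimulated GDP formation, scaled between DMSO and no-Arfgap1 medians.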
NadD block: inhibitors of Staphylococcus aureus NadD; purified NadD enzyme, colorimetric absorbance read-out; AID 602399; actives 0.78% (n = 360,000); inhibition, % at 20 µM; in the data active = inhibition above about 26%
ASAP1 GAP inh: ASAP1 ArfGAP inhibition. Q9ULH1. ASAP1-stimulated ARF1 GTP hydrolysis, GDP FP detection. inhibition, % at 16.5 µM. actives 0.19% (n = 360,000); in the data active = inhibition above about 25%;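 note: 0% = vehicle with enzyme and substrate and 100% = no enzyme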
Target sequence (Q9ULH1 325-724 limits assumed): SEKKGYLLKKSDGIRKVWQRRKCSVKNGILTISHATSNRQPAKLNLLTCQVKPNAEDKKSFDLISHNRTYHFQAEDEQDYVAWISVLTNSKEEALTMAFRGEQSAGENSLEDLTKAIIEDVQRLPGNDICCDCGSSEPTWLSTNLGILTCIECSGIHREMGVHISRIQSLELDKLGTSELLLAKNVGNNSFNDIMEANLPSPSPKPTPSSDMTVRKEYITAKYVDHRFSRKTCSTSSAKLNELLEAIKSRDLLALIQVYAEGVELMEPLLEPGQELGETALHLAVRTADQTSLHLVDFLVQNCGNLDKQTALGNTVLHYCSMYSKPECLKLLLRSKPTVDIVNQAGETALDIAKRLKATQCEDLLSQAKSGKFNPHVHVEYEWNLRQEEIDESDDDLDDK
rCAG RNA binder: molecules binding r(CAG) RNA repeats; AID 651821; actives 1.3% (n = 370,000); r(CAG) RNA repeat, TO-PRO-1 dye displacement fluorescence; inhibition, % at 3 µM;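 active = inhibition above the plate cutoff, the mean of all test compounds on that plate plus 3 SD, cut at about 35% in these data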;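 note: 0% = DMSO alone and 100% = 100 µM mitoxantrone as full dye displacement; higher means more dye released from RNA so lower well fluorescence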
rCAG bind conf: r(CAG) RNA repeat binding, confirmation. inhibition, % at 3 µM. TO-PRO-1 dye displacement fluorescence. actives 70% (n = 4,300). shares compounds with rCAG RNA binder;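 active = inhibition above a per-plate cutoff, the mean inhibition of sample wells plus 3 SD, cut at about 35% in these data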;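 note: loss of TO-PRO-1 fluorescence as compound displaces dye from 1x1 AA loop RNA; 0% = DMSO only wells and 100% = 100 µM mitoxantrone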
DNA CAG counter: disrupts DNA CAG TO-PRO-1 complex, flagging rCAG hits; d(CAG) DNA oligo TO-PRO-1 dye displacement, fluorescence; actives 94% (n = 4,300); inhibition, % at 3 µM; shares compounds with rCAG RNA binder;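 active = inhibition above its plate's cutoff, the mean test-well inhibition plus 3 SD, cut at about 4.8% in these data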;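 note: 0% = DNA dye mix with DMSO and 100% = 100 µM mitoxantrone; hits displace the dye from DNA and so lower well fluorescence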
* hit, by the source's call; / = not tested or not shown.

SMILES | ARFGAP1 inhibitor | NadD block | ASAP1 GAP inh | rCAG RNA binder | rCAG bind conf | DNA CAG counter
CC(=O)C1=CCC(c2ccc(C)cc2)N(S(=O)(=O)c2ccc(Cl)cc2)C1 (stereo not drawn) | -7 | -7 | -4 | 4 | / | /
Cc1ccc(NC(=O)c2ccccc2NS(=O)(=O)c2ccc(Cl)s2)cc1 | -4 | -4 | 7 | 85* | 72* | 34*
CN1C(=O)[C@@]2(O[C@H]3C=CC=CN3C3=C2C(=O)CCC3)c2cc([N+](=O)[O-])ccc21 | -3 | / | -5 | 5 | / | /
N#C/C(=N\Nc1ccc(S(=O)(=O)N2CCCCCC2)cc1)C(N)=S | -12 | 11 | -2 | 45* | 44* | 14*
CCn1c(CNC(=O)c2ccccc2F)nnc1SCC(=O)NC1CCCCC1 | 0 | 3 | 2 | -4 | / | /
O=C(N/N=C/c1cc([N+](=O)[O-])cc([N+](=O)[O-])c1O)/C(=C\c1cccs1)NC(=O)c1ccccc1 | 3 | 39* | 10 | 68* | 84* | 53*
O=[N+]([O-])c1cc(/C=N/Nc2nc3ccccc3[nH]2)c(O)cc1O | -1 | / | 17 | 36* | 29 | 13*
O=C1N=c2ccccc2=C1c1sc(NS(=O)(=O)c2ccccc2)nc1O | 14 | 4 | 10 | 41* | 25 | 6.0*
COc1ccc(-c2nnc(NC(=O)c3ccc(S(=O)(=O)N4COCC4(C)C)cc3)o2)cc1 | -9 | 21 | 9 | 46* | 54* | 15*
O=C(NN=Cc1c(F)cccc1F)c1ccccc1NS(=O)(=O)c1cccs1 | -2 | 1 | -12 | 38* | 21 | 4.6*
O=C1NC(c2ccc(-c3ccccc3[N+](=O)[O-])o2)C(C(=O)c2ccccc2)C(O)(C(F)(F)F)N1 (stereo not drawn) | -5 | -5 | 8 | 53* | 1 | 0
O=C(O)CSc1nc2sc3c(c2c(=O)n1Cc1ccccc1)CCCCC3 | -10 | 4 | 2 | 53* | 54* | 17*
Cc1ccc(NC(=O)Nc2cccc(Cl)c2)c(C(=O)O)c1 | 3 | -3 | 8 | 47* | 21 | 3
Cc1ccc(C(=O)N(C)[C@H]2C[C@H]3c4[nH]c5c(-c6ccccc6)cccc5c4CCN3C(=O)[C@H]2[C@H](C)O)cc1 | 15 | / | 11 | 7 | / | /
COc1ccc(C2Nc3ccccc3C(=O)N2NS(=O)(=O)c2ccc(C)cc2)c(OC)c1 (stereo not drawn) | 7 | 3 | 6 | 1 | / | /
COc1ccc(NC(=O)c2ccc(Cl)c(S(=O)(=O)NCC3CCCO3)c2)c(OC)c1 (stereo not drawn) | 0 | 1 | 9 | -4 | / | /
C=CCN1[C@H](CO)[C@H](c2ccccc2)[C@@H]1C#N | / | / | / | 4 | / | /
CCC(=O)NCc1csc(-c2cccs2)n1 | 3 | -6 | 0 | -1 | / | /
O=C(c1ccc2c(c1)C(=O)NC2=O)c1ccc2c(c1)C(=O)NC2=O | -1 | / | 1 | 1 | / | /
O=C(O)c1cc(O)c2c(c1)[C@@H]([C@H]1c3cc(C(=O)O)cc(O)c3C(=O)c3c(O[C@@H]4O[C@H](CO)[C@@H](O)[C@H](O)[C@H]4O)cccc31)c1cccc(OC3O[C@H](CO)[C@@H](O)[C@H](O)[C@H]3O)c1C2=O (stereo partly drawn) | 11 | 30 | 6 | 100* | 86* | 52*
COC(=O)[C@@]12CCCCC3=C1N(CCC3)C(=O)[C@H]2CC(=O)N1CCN(C(=O)c2ccco2)CC1 | / | / | / | 0 | / | /
O=C(O)c1cccc(-c2ccc(/C=N/Nc3ccc([N+](=O)[O-])cc3)o2)c1 | 5 | -4 | 10 | 59* | 49* | 15*
COc1ccc(-n2c(SCC(=O)NNC(=S)Nc3ccccc3)nc3ccccc3c2=O)cc1 | / | / | / | 50* | 43* | 16*
Cc1ccc(NC(=O)CN(C)C(=O)c2cccnc2Nc2cccc(C(F)(F)F)c2)cc1 | 18 | 3 | 7 | 44* | 16 | 5.8*
CC[C@H](CCCc1ccc(OC)cc1)CCC(=O)N1CCOCC1 | / | / | / | 0 | / | /
SMILES | ARFGAP1 inhibitor | NadD block | ASAP1 GAP inh | rCAG RNA binder | rCAG bind conf | DNA CAG counter
O=C(N/N=C/c1ccc(O)cc1O)c1ccncc1 | 9 | -2 | 7 | -2 | / | /
COc1ccc(C=C2OC(=O)C(C(C)=O)=C2O)cc1 | 4 | -3 | 7 | 34 | / | /
COc1ccccc1NS(=O)(=O)c1cc(NC(=O)c2sc3cc(Cl)ccc3c2Cl)ccc1C | -1 | 24 | 4 | 6 | / | /
COC(=O)[C@]12C[C@H](CC(=O)NCc3cccc4ccccc34)C(=O)N(Cc3ccco3)C1=C[C@H](C1CCCC1)O[C@@H]2C | / | / | / | 4 | / | /
O=C1C=C(c2n[nH]nc2-c2ccccc2)C[C@@H](c2ccc(F)cc2)C1 | -1 | 4 | -1 | 18 | / | /
Cc1ccc(C(=O)Nn2cnc3scc(-c4cccs4)c3c2=O)c(O)c1 | 0 | 4 | 6 | 40* | 25 | 8.7*
Cc1noc(NS(=O)(=O)c2ccc(NC(=O)c3cc(=O)c4ccccc4o3)cc2)c1C | 0 | -11 | 6 | 37* | 13 | 2
COC(=O)[C@]12C[C@H](CC(=O)NCc3cccs3)C(=O)N(CCc3ccc(OC)c(OC)c3)C1=C[C@H](C1CCCC1)O[C@@H]2C | / | / | / | 3 | / | /
O=C(Nc1ccc(Nc2ccccc2)cc1)c1ccc(Cl)cc1 | -4 | -2 | -10 | 6 | / | /
O=C(Cc1csc(NC(=O)Nc2cccc(Cl)c2)n1)NCc1cccnc1 | 11 | 2 | -3 | 33 | / | /
CSCCC(C(=O)NC1CCCC1)n1c(C2CCCC2)nc2ccccc21 (stereo not drawn) | 0 | / | 10 | 5 | / | /
Cc1ccc(S(=O)(=O)N2[C@@H](c3ccc(Cl)c(Cl)c3)C(C(=O)O)=C[C@H]2CC2CCCC2)cc1 | -15 | 14 | -13 | 87* | 86* | 57*
CC(=O)Nc1ccc(S(=O)(=O)Nc2nc3ccccc3nc2Nc2ccc(C(=O)O)c(O)c2)cc1 | -12 | 3 | 0 | 47* | 45* | 13*
O=C(Nc1ccc(S(=O)(=O)Nc2ncccn2)cc1)c1ccccc1NS(=O)(=O)c1ccc(F)cc1 | 0 | 9 | -9 | 60* | 29 | 6.5*
O=C(O)CN1C(=O)/C(=C/c2ccc(SCc3ccccc3)o2)SC1=S | -11 | 13 | -10 | 41* | 59* | 31*
Cc1ccccc1C(=O)Nc1ccnn1C1CCN(C(C)Cc2ccccc2F)CC1 (stereo not drawn) | 0 | -11 | 9 | -19 | / | /
CCCCCCC(=O)NC1CCCCN(Cc2cccc(Cl)c2)C1=O (stereo not drawn) | / | / | / | -3 | / | /
COc1cc(/C=C2/C(=O)c3cccc([N+](=O)[O-])c3C2=O)c(Br)cc1O | -9 | 11 | 1 | 60* | 89* | 62*

Assay outcomes: PubChem BioAssay, several laboratories
